Measured values from different studies.
Lines come from different studies, so protocols differ. pIC50: −log10 of the molar value.
Observed: cell growth or viability

SMILES	cell line	test	setting	quantity	value
NCC(=O)Nc1ccccc1/N=c1\cc(-c2ccc3c(c2)OCO3)oc2ccccc12	MDA-MB-231	CCK-8	1 µM	inhibition	12.4%
COc1cc(C(=O)c2nc(-c3ccc4cc[nH]c4c3)c[nH]2)cc(OC)c1OC	A-375	MTS	72 h	pIC50	7.70
NCCCCC(=O)Nc1ccccc1/N=c1\cc(-c2ccc3c(c2)OCO3)oc2ccccc12	MDA-MB-231	CCK-8	1 µM	inhibition	-5.88%
COc1cccc2c1C(=O)c1c(O)c3c(c(O)c1C2=O)C[C@@](O)(C(=O)CO)C[C@@H]3O[C@H]1C[C@H](N)[C@H](O)[C@H](C)O1	MRC5	MTT	75 h	pIC50	5.57
O=C(Nc1ccccc1)Nc1ccc(Oc2nc3ccccc3n3cnnc23)cc1	MDA-MB-231	MTT	100 µM, 24 h	viability	41.6%
COc1ccc2/c(=N/c3ccccc3NC(=O)[C@@H](N)C(C)(C)C)cc(-c3ccc4c(c3)OCCO4)oc2c1	MDA-MB-231	CCK-8	1 µM	inhibition	6.88%
O=c1[nH]cc(F)c(=O)[nH]1	C32	SRB	72 h	IC50	0.59 µg/mL
COc1cc(C(=O)c2nc(-c3cccc4c3CCN4)c[nH]2)cc(OC)c1OC	A-375	MTS	72 h	pIC50	7.66
CN(C)c1cccc(Nc2nc(-c3ccncc3)nc3c2CNCC3)c1	A-375	MTT	–	pIC50	4.05
Cc1nc(Nc2ncc(C(=O)Nc3c(C)cccc3Cl)s2)cc(N2CC[C@H](O)C2)n1	OCI-Ly3	ATP luminescence	10 µM, 72 h	inhibition	45%
COc1cccc(NC(=O)Nc2ccc(Oc3nc4ccccc4n4cnnc34)cc2)c1	MDA-MB-231	MTT	50 µM, 24 h	viability	32.4%
O=C(Nc1ccccc1/N=c1\cc(-c2ccc3c(c2)OCO3)oc2ccccc12)N1CCNCC1	MDA-MB-231	CCK-8	1 µM	inhibition	2.22%
O=C(Nc1ccc(Oc2nc3ccccc3n3cnnc23)cc1)Nc1cccc(Cl)c1	MDA-MB-231	MTT	3.125 µM, 24 h	viability	100%
Oc1cccc(-c2nc(N3CCOCC3)c3oc4ncccc4c3n2)c1	MDA-MB-231	CCK-8	1 µM	inhibition	18.8%
COc1cc(C(=O)c2nc(-c3cccc4[nH]ccc34)c[nH]2)cc2c1OCO2	A-375	MTS	72 h	pIC50	8.29
CNC(=O)c1cc(Oc2ccc(NC(=O)Nc3ccc(Cl)c(C(F)(F)F)c3)cc2)ccn1	MDA-MB-231	MTT	3.125 µM, 24 h	viability	70.2%
O=C(NN=Cc1ccc([N+](=O)[O-])s1)C1CC(=O)N(c2ccc(F)cc2F)C1 (centres unmarked)	A-375	MTT	100 µM, 72 h	viability	4.41%
